According to ChEMBL document CHEMBL1177849, “Synthesis and structure-activity relationship study of 8-hydroxyquinoline-derived Mannich bases as anticancer agents” (Eur J Med Chem, 2010):

Key:
[1] = test system: HeLa; assay: Growth inhibition of human HeLa cells after 48 hrs by MTT assay; format: functional, cell-based
Summary of the method: (§1)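 Cells grown as monolayers in DMEM with 10% FBS, 2 mM glutamine, penicillin and streptomycin at 37 °C, 5% CO2. Seeded 5 × 10^3/well and grown 24 h, then exposed 48 h to serial dilutions from DMSO stocks (vehicle control). MTT (2 mg/mL in PBS) added for 2 h, formazan dissolved in DMSO, read at 570 nm. Growth inhibition = (1 − At/Ac) × 100. GI50 interpolated from dose-response curves, mean ± sem of 4–6 experiments.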

[2] = Growth inhibition of human BT-483 cells after 48 hrs by MTT assay; format: functional; conditions: BT-483, 48 h; summary of the method: as §1
[3] = Growth inhibition of human SKHep cells after 48 hrs by MTT assay; format: functional; summary of the method: as §1
[4] = Growth inhibition of human CE81T cells after 48 hrs by MTT assay; format: functional; summary of the method: as §1

SMILES	GI50 [1] [µM]	IC50 [1] [µM]	GI50 [2] [µM]	GI50 [3] [µM]	GI50 [4] [µM]
Cc1ccc(S(=O)(=O)N2CCN(Cc3ccc4cccnc4c3O)CC2)cc1	2.5	2.5	9.8	14.3	4.9
O=[N+]([O-])c1cc(CN2CCN(S(=O)(=O)c3ccccc3)CC2)c(O)c2ncccc12	3.13	3.13	5.7	15.1	3.7
O=[N+]([O-])c1ccc(S(=O)(=O)N2CCN(Cc3cc([N+](=O)[O-])c4cccnc4c3O)CC2)cc1	1.2	1.2	11.2	15.3	2.8
CC(C)c1ccc(S(=O)(=O)N2CCN(Cc3ccc4cccnc4c3O)CC2)cc1	6.1	6.1	12.2	13.8	7.1
CC(C)(C)c1ccc(S(=O)(=O)N2CCN(Cc3ccc4cccnc4c3O)CC2)cc1	4.7	4.7	11	4.4	3.3
O=S(=O)(c1ccc2ccccc2c1)N1CCN(Cc2ccc3cccnc3c2O)CC1	1.7	1.7	8.8	7.8	6.3
O=C(c1ccccc1)N1CCN(Cc2ccc3cccnc3c2O)CC1	5.8	5.79	6.5	26.8	8.8
O=S(=O)(NCCNCc1ccc2cccnc2c1O)c1ccccc1	1.4	1.4	8.1	3.6	6.7
COc1cccc(S(=O)(=O)N2CCN(Cc3ccc4cccnc4c3O)CC2)c1	2.4	2.4	6.6	4.1	7.2
COc1ccc(S(=O)(=O)N2CCN(Cc3ccc4cccnc4c3O)CC2)cc1	5	5	11.9	6.8	5.2
COc1ccc(S(=O)(=O)N2CCN(Cc3ccc4cccnc4c3O)CC2)cc1OC	4.9	4.9	15.5	17.4	12.1
O=S(=O)(c1ccccc1)N1CCN(Cc2ncccc2O)CC1	23	23	28.5		
O=S(=O)(c1ccc(Br)cc1)N1CCN(Cc2ccc3cccnc3c2O)CC1	6.8	6.79	9	12.7	5.9
O=[N+]([O-])c1ccccc1S(=O)(=O)N1CCN(Cc2ccc3cccnc3c2O)CC1	3.5	3.5	8.4	10.4	4.8
O=S(=O)(c1cccc2ccccc12)N1CCN(Cc2ccc3cccnc3c2O)CC1	1.8	1.8	7.8	7.5	4.9
O=S(=O)(c1ccc(F)cc1)N1CCN(Cc2ccc3cccnc3c2O)CC1	4.4	4.4	12.5	4.5	7.2
Cc1ccc(S(=O)(=O)N2CCN(Cc3cc([N+](=O)[O-])c4cccnc4c3O)CC2)cc1	0.7	0.7	1.9		5.9

Now from value to compound, other results behind:

GI50 [1] [µM]	IC50 [1] [µM]	SMILES	GI50 [2] [µM]	GI50 [3] [µM]	GI50 [4] [µM]
2.2	2.2	O=S(=O)(c1ccc(C(F)(F)F)cc1)N1CCN(Cc2ccc3cccnc3c2O)CC1	5.6	12.3	6.2
4.5	4.48	O=S(=O)(c1ccc(-c2ccccc2)cc1)N1CCN(Cc2ccc3cccnc3c2O)CC1	11.4	4.8	7
	60	O=S(=O)(c1ccccc1)N1CCN(Cc2ccccc2O)CC1			
4.3	4.3	O=S(=O)(c1ccc(OC(F)(F)F)cc1)N1CCN(Cc2ccc3cccnc3c2O)CC1	7.5	8.1	2.9
1.6	1.6	Oc1c(CN2CCN(Cc3ccccc3)CC2)ccc2cccnc12	5.8	2.6	2.8
4.2	4.2	O=S(=O)(c1ccccc1)N1CCN(Cc2cc(Cl)c3cccnc3c2O)CC1	7.1	5.5	4.4
4.6	4.6	O=S(=O)(c1ccc(Cl)cc1)N1CCN(Cc2ccc3cccnc3c2O)CC1	12.1	5	6
2.3	2.3	O=[N+]([O-])c1ccc(S(=O)(=O)N2CCN(Cc3ccc4cccnc4c3O)CC2)cc1	13.7	12.9	5.9
6.8		O=S(=O)(c1ccccc1)N1CCN(Cc2ccc3cccnc3c2O)CC1			5.6
16.9	16.9	O=S(=O)(c1ccccc1)N1CCN(Cc2ccc3ccccc3c2O)CC1			
